# In PubChem BioAssay:
# The source made the active and inactive calls.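 Rule for the calls, unless noted: active = NADPH fluorescence slope more negative than the mean of all samples by about 3 SD, 99.7% confidence; inactive = the rest.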
# Legend:
# [1] = inhibitors of TNFa-induced NFkB p65 translocation, primary screen, imaging, HUVEC, MLSMR starter and 10KST1 sets (AID 438;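 active = inhibition above 20% together with a positive visual image hit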;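 note: compound added about 3h40 before a 20 min TNFalpha stimulation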;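 for inhibition: signal is the nuclear over cytoplasmic p65 intensity ratio per well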); settings: HUVEC TNFa-induced p65 nuclear translocation; cell count: measured here: nuclei count (cytotoxicity indicator), at 2.08 µM; inhibition: at 2 µM, stronger effect = higher value, 0% TNFa-plus-vehicle, 100% no-TNFa wells
# [2] = inhibitors of mutant huntingtin aggregation, primary screen, imaging, exon1htt(103Q)mCFP cells, high-content imaging (AID 483;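 active = visual image review flags a hit and inhibition of aggregation exceeds 20%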;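 note: compound exposure lasted 3 days before fixation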;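 for nuclei count: percent of the per-plate median nuclei count of sample wells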); settings: exon1htt(103Q)mCFP cell line, aggregate imaging, at 2 µM; inhibition of aggregation: stronger effect = higher value; nuclei count: measured here: cell count, toxicity
# [3] = inhibitors of E-selectin induction by TNFa, primary screen, imaging, HUVEC, immunofluorescence, MLSMR starter and 10KST1 sets (AID 487;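 active = visually confirmed hit in the image check and inhibition above 20%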;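 for inhibition: signal is fraction of cell area covered by stained E-selectin grains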;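 for nuclei count: 100% = median nuclei count of all wells on the same plate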); settings: HUVEC TNFalpha-induced E-selectin immunofluorescence imaging, at 2 µM; inhibition: stronger effect = higher value; nuclei count: measured here: cell number, toxicity
# [4] = target: Voltage-gated potassium channel subunit beta-2 (Rattus norvegicus) (UniProt P62483); test: KvBeta enzyme negative modulators, primary screen, biochemical, NADPH fluorescence (AID 622;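 active = fluorescence slope higher than the sample average by over 3 SD, cut at about -0.22 in these data, passing the limit was not always enough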;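 note: slope of raw intensity against log time taken from 70 to 1610 s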); settings: recombinant KvBeta, 4-cyanobenzaldehyde reduction, at 10 µM, stronger effect = higher value
# [5] = target: Voltage-gated potassium channel subunit beta-2 (Rattus norvegicus) (UniProt P62483); test: KvBeta positive modulators, primary screen, biochemical, NADPH fluorescence (AID 623); settings: Recombinant KvBeta, NADPH fluorescence decrease slope, 10 min; at 10 µM; stronger effect = lower value;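 note: fluorescence intensity change per second fitted from 20 to 320 s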
# [6] = target: Alpha-2C adrenergic receptor (Homo sapiens) (UniProt P18825); test: modulators of alpha2C/GIRK thallium flux, primary screen, cell-based, HEK293 alpha2C/GIRK1/2 (AID 624;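 active = fluorescence slope after compound addition differing from the mean of all screened samples at 99.7% confidence, in either direction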;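 note: slope of fluorescence ratio to pre-addition baseline per second over 15 to 24 s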); settings: thallium flux BTC fluorescence, at 10 µM, actives lie on both sides
# [7] = inhibitors of larval lipid processing in zebrafish, primary screen, whole organism, PED6 fluorescence, gall bladder and intestine (AID 686;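 active = a full or partial loss of lipid-probe fluorescence in the fish gall bladder, intestine or both, judged by eye; inactive = no fluorescence loss, or compound toxic to the fish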;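 note: larvae 5 to 7 days old with five fish per well; signal comes from phospholipase A2 cleavage of quenched PED6 carried via bile; overnight exposure to compound and PED6 before scoring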); settings: Zebrafish larvae PED6 lipid processing, fluorescence scoring; screened at 20 µM (by protocol)
# Outline: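 System: live zebrafish larvae aged 5-7 days, whole organism; measure: graded gall bladder and intestinal fluorescence inhibition per well; incubation: overnight exposure; reagent: ingested quenched lipid PED6 at 100 nM; signal: By-eye fluorescence microscopy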
# [8] = inhibitors of Sendai virus-induced IRF3 signaling, primary screen, TLR/RLR signaling modifier project, cell-based, Sendai virus stimulus, luciferase, 10K MLSCN set (AID 602276;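 active = inhibition at or above 50% at 10 µM; inactive = inhibition below 50%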;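 note: firefly luciferase from ISG56 promoter only with Renilla not read in this screen; 0% = Sendai virus plus DMSO and 100% = medium plus DMSO without virus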); settings: HEK293 RL24 IRF3 luciferase reporter, at 10 µM, stronger effect = higher value
# [9] = inhibitors of poly I:C-induced TLR3 signaling, primary screen, cell-based, poly I:C stimulus, luciferase, 10K MLSCN set (AID 602277;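 active = inhibition of the reporter signal at or above 50%; inactive = inhibition below 50%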); settings: HEK293-TLR3 RL24 IRF3 luciferase reporter, at 10 µM, stronger effect = higher value
# Alpha-2C adrenergic receptor (Homo sapiens), sequence (P18825 whole entry, looked up): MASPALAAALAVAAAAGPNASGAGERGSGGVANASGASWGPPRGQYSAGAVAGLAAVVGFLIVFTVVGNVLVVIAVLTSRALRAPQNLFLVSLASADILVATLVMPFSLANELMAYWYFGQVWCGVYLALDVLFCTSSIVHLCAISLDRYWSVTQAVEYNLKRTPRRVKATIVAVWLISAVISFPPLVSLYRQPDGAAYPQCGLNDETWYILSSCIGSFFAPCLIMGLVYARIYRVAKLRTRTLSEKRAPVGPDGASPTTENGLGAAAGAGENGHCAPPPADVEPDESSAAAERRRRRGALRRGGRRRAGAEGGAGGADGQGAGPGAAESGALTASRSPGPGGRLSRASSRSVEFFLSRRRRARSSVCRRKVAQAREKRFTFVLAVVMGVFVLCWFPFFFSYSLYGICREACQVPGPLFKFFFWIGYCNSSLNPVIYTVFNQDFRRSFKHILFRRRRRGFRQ
# Voltage-gated potassium channel subunit beta-2 (Rattus norvegicus), sequence (P62483 whole entry, looked up): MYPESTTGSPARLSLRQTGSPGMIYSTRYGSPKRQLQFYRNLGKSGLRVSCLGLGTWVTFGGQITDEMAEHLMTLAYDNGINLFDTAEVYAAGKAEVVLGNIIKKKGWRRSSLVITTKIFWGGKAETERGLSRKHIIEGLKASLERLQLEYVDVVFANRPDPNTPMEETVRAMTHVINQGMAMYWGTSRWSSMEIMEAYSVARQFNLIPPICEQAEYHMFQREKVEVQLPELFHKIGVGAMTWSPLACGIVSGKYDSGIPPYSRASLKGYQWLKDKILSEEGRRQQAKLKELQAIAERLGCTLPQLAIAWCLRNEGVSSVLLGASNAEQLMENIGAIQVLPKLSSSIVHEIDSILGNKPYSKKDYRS
Structure (SMILES),cell count [1],inhibition [1],inhibition of aggregation [2],nuclei count [2],inhibition [3],nuclei count [3],fluorescence slope [4],NADPH fluorescence slope [5],slope [6],outcome [7],inhibition [8],inhibition [9]
Cc1nn(Cc2ccccc2)c(C)c1NC(=O)c1cc(-c2ccco2)on1,408,-8.1% (inactive),-15.5% (inactive),101%,-15.3% (inactive),101%,-0.347 (inactive),-6.8e-06 (inactive),0.00588 (inactive),inactive,9.89% (inactive),12.8% (inactive)
C1=C(CCNc2ncnc3c2cnn3-c2ccccc2)CCCC1,355,2.8% (inactive),17.1% (inactive),91.5%,-22.4% (inactive),124%,-0.375 (inactive),-6.3e-05 (inactive),0.00514 (inactive),inactive,-36.5% (inactive),-142% (inactive)
COc1ccc(OC)c(Nc2nc(-c3cccs3)cs2)c1,333,1.5% (inactive),-9.1% (inactive),104%,-35.5% (inactive),110%,-0.444 (inactive),-6e-05 (inactive),0.00343 (inactive),active; weak signal in gallbladder and intestine,7.1% (inactive),-5.46% (inactive)
C=C(C)Cn1c(CCCNC(=O)C(C)(C)C)nc2ccccc21,770,-19.6% (inactive),-0.5% (inactive),106%,14% (inactive),110%,-0.397 (inactive),-3.4e-05 (inactive),0.00533 (inactive),inactive,6.04% (inactive),98.2% (active)
c1ccc(OCCCn2nnc(-c3ccncc3)n2)cc1,604,-9.9% (inactive),2.3% (inactive),91.9%,-57.3% (inactive),114%,-0.454 (inactive),-2.7e-05 (inactive),0.00445 (inactive),inactive,13.2% (inactive),-7.55% (inactive)
CCOC(=O)N1CCN(C(=O)CN(C2CCCCC2)S(=O)(=O)c2ccc(F)cc2)CC1,645,-10.7% (inactive),18.3% (inactive),81.3%,-51.6% (inactive),108%,-0.355 (inactive),-7.3e-05 (inactive),0.00492 (inactive),inactive,21.5% (inactive),81.8% (active)
O=C(NC1CCCC1)C(NS(=O)(=O)c1cccc2nsnc12)c1ccccc1 (centres undefined),309,-16.3% (inactive),2.5% (inactive),103%,-22.2% (inactive),109%,-0.329 (inactive),1.1e-05 (inactive),0.0045 (inactive),inactive,17.9% (inactive),17.3% (inactive)
COCCn1c(C)cc(C(=O)COC(=O)c2ccc(N3CCCC3=O)cc2)c1C,527,-16.9% (inactive),12.8% (inactive),97.9%,26.9% (inactive),103%,-0.329 (inactive),-7.1e-05 (inactive),0.00515 (inactive),inactive,14.7% (inactive),26.1% (inactive)
COc1ccc(N=C2C(=O)Nc3ccccc32)cc1,617,2.4% (inactive),-5% (inactive),100%,-96.7% (inactive),138%,-0.374 (inactive),-1.5e-06 (inactive),0.00431 (inactive),inactive,13% (inactive),28.1% (inactive)
O=C(c1cnn2c(C(F)F)cc(-c3ccccc3)nc12)N1CCN2CCCC2C1 (centres undefined),223,-3.7% (inactive),13% (inactive),100%,-87.1% (inactive),129%,-0.251 (inactive),-1.6e-05 (inactive),0.00468 (inactive),inactive,15.8% (inactive),32.7% (inactive)
O=C(NCc1cccnc1)c1cccc(C(F)(F)F)c1,355,5.2% (inactive),1.3% (inactive),111%,4.9% (inactive),103%,-0.452 (inactive),-2.9e-05 (inactive),0.00523 (inactive),inactive,11.3% (inactive),20.1% (inactive)
C=CCC1(O)C(=O)Nc2ccccc21 (centres undefined),585,-13.3% (inactive),-5.5% (inactive),106%,-66.6% (inactive),115%,-0.339 (inactive),-5.2e-05 (inactive),0.00522 (inactive),inactive,16.6% (inactive),18.3% (inactive)
CC(CCc1ccccc1)NC(=O)C1CCN(S(=O)(=O)c2cnc[nH]2)CC1 (centres undefined),554,-20.8% (inactive),-7.9% (inactive),107%,16.4% (inactive),110%,-0.367 (inactive),-5.5e-05 (inactive),0.00556 (inactive),inactive,9.51% (inactive),18% (inactive)
CC1(C)CC(=O)C2=C(C1)Nc1ccccc1N=C2,759,-6.9% (inactive),11.9% (inactive),104%,40.8% (inactive),94.5%,-0.483 (inactive),-5.6e-05 (inactive),0.00436 (inactive),inactive,-4.26% (inactive),-38.2% (inactive)
O=C(NCc1ccco1)c1cc2sccc2n1Cc1ccccc1,455,5% (inactive),8.8% (inactive),114%,-33.7% (inactive),110%,-0.463 (inactive),5.4e-05 (inactive),0.00405 (inactive),inactive,-19.7% (inactive),-28.5% (inactive)
COc1ccccc1NC(=O)N(Cc1ccco1)Cc1cc2cccc(C)c2[nH]c1=O,333,-9.3% (inactive),18.6% (inactive),105%,30.7% (inactive),89.2%,-0.347 (inactive),-5.6e-05 (inactive),0.00419 (inactive),inactive,8.12% (inactive),-0.891% (inactive)
CCCCCc1nnc(NC(=O)Cc2cccs2)s1,325,3.8% (inactive),-1.3% (inactive),93.5%,-23.7% (inactive),95.6%,-0.412 (inactive),-5.9e-05 (inactive),0.00431 (inactive),inactive,11.9% (inactive),1.2% (inactive)
Cc1ccc(-c2nn(-c3ccccc3)cc2/C=C(\C#N)c2cccc(C#N)c2)o1,264,-9.3% (inactive),-10% (inactive),97.5%,3.9% (inactive),84.1%,-0.273 (inactive),-2.6e-05 (inactive),0.0087 (active),inactive,13.8% (inactive),5.01% (inactive)
O=C(CSc1nc2ccccc2c(=O)n1Cc1ccco1)NCc1ccccc1,399,-6.1% (inactive),1.9% (inactive),87.8%,-6.6% (inactive),103%,-0.439 (inactive),-4.9e-05 (inactive),0.0067 (inactive),inactive,19.4% (inactive),9.86% (inactive)
O=C(O)CCc1ccc(-c2ccc(F)cc2)n1CCC(=O)O,422,1.8% (inactive),-12.9% (inactive),118%,-140% (inactive),120%,-0.427 (inactive),-5.7e-05 (inactive),0.00497 (inactive),inactive; toxic,15.3% (inactive),19.9% (inactive)
C=CCn1c(SCC(=O)Nc2ccc3c(c2)OCO3)nc2ccccc2c1=O,388,-0.4% (inactive),1.9% (inactive),96.8%,37.8% (inactive),90.6%,-0.429 (inactive),-3.8e-05 (inactive),0.00549 (inactive),inactive,15.8% (inactive),14.8% (inactive)
Cc1cc(NC(=O)CS(=O)(=O)c2cn(Cc3ccccc3Cl)c3ccccc23)no1,767,-27.1% (inactive),0.3% (inactive),98.5%,67.2% (active),83.3%,-0.323 (inactive),-2.3e-05 (inactive),0.00422 (inactive),inactive,7.87% (inactive),2.26% (inactive)
COc1ccccc1NC(=O)N(Cc1ccco1)Cc1cc2c(C)ccc(C)c2[nH]c1=O,722,-11.9% (inactive),2.5% (inactive),98.7%,-13.2% (inactive),100%,-0.463 (inactive),-4.7e-05 (inactive),0.00639 (inactive),inactive,12.5% (inactive),5.06% (inactive)
Cc1cc(C)nc(SCc2ccc3nonc3c2)n1,634,-4.3% (inactive),-20.5% (inactive),114%,12.3% (inactive),97.4%,-0.282 (inactive),-1.3e-05 (inactive),0.00664 (inactive),inactive; toxic,8.18% (inactive),10.6% (inactive)
O=C(CSc1nnc(-c2ccco2)n1CC1CCCO1)NC1CCCC1 (centres undefined),336,-6.2% (inactive),10.7% (inactive),101%,-15.3% (inactive),121%,-0.361 (inactive),-5.1e-05 (inactive),0.00445 (inactive),inactive,7.82% (inactive),4.4% (inactive)
O=C(CN1CCN(Cc2ccc3c(c2)OCO3)CC1)N1CCc2[nH]c3ccc(F)cc3c2C1,687,13.9% (inactive),6.4% (inactive),96.6%,34.4% (inactive),101%,-0.409 (inactive),-6.8e-05 (inactive),0.00435 (inactive),inactive,12% (inactive),4.08% (inactive)
O=C(NCCN1CCOCC1)c1ccc(CS(=O)(=O)Cc2ccccc2F)o1,536,-21.6% (inactive),-10.5% (inactive),94.3%,-69.5% (inactive),108%,-0.453 (inactive),-5.9e-05 (inactive),0.00503 (inactive),inactive,11.2% (inactive),9.56% (inactive)
